This is an account of results in ChEMBL document CHEMBL4513216, “Probing the Open Global Health Chemical Diversity Library for Multistage-Active Starting Points for Next-Generation Antimalarials” (ACS Infect Dis, 2020).

A short description of this data set: Toxicity liver stage against HepG2, at 10uM. Set-up: test concentration 10 uM, cell line HepG2-A16-CD81EGFP. Format: cell-based. The conditions noted are these: human, HepG2-A16-CD81EGFP cells; read-out: INHIBITION
In a few lines:
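Uninfected HepG2-A16-CD81EGFP cells, 3 × 10^3 per well, 1536-well, plated on prespotted compound at 10 μM final, parasite-free screening media added to match infected plates; puromycin 10 μM positive, DMSO 0.5% negative; run in parallel with 48 h PbLuc assay at 37 °C, 5% CO2; viability by CellTiter-Glo luminescence, normalized to controls.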
For the compound `Cc1scc(C(=O)N2CCC3(CC(=O)NC3=O)C2)c1-c1ccccc1` (stereo unspecified), the cytotoxicity at 10 µM is -17.5%. Under `Cc1nc(CC(=O)N2CCC(Nc3cccnn3)CC2)cs1` stands -9.45%. Turning to `O=C(c1cccc(-c2ccc(F)cc2)c1)N1CCC2(CC1)[C@H](O)C[C@@H]2O`, the cytotoxicity at 10 µM stood at 2.37%.

As for `CCc1nn2c(=N)c(C#N)n[nH]c2c1-c1ccc(OC)cc1`, the cytotoxicity at 10 µM is -3.73%. Take `O=C(CCn1ncc2c(Cl)cccc21)NCC1CC1`: the cytotoxicity at 10 µM came out at 10.6%. As to `Cc1n[nH]c(C)c1-c1cc(-c2cc[nH]c2)nc(N)c1C#N`, the cytotoxicity at 10 µM was found to be 2.41%.

On to `CCC(=O)N(C)Cc1cccc(OC(C)C)c1`, for which the cytotoxicity at 10 µM was determined as 12.8%. For `N#CCCN(Cc1cccnc1)C(=O)c1cc(Cl)c[nH]1`, the cytotoxicity at 10 µM was -18.4%. The result for `CN(C)C(=O)CCC1CCCN(Cc2cccc(-c3ccccn3)c2)C1` (stereo unspecified) reads 3.45%; that for `CCCn1ncc(-c2ccnc(N[C@@H]3C[C@H]4CC[C@@H]3C4)n2)c1C`, 0.541%.

Take `CS(=O)(=O)N1CCN(C(=O)c2cccc(Cl)c2)CC2(CNC(=O)C2)C1` (stereo unspecified): the cytotoxicity at 10 µM came out at 6.86%. Under `CCc1nc(C)c(C(=O)NCCNC(=O)c2cccs2)s1` stands -1.45%; under `Cc1nc(CN2CC(Cc3ccccc3)CC2=O)no1` (stereo unspecified), 2.42%; under `Cc1ccccc1CSc1nc(N)cc(N2CCOC(C(N)=O)C2)n1` (stereo unspecified), 5.27%. As for `Cc1ccc(C(O)CNC(=O)Nc2cc(C)nn2C)cc1` (stereo unspecified), the cytotoxicity at 10 µM is -13.3%. Turning to `CCCc1noc(C(C)N2CC(n3cccn3)C2)n1` (stereo unspecified), the cytotoxicity at 10 µM was 2.13%. The result for `Cc1ccc(S(=O)(=O)Nc2ccc(-n3cccc3C(=O)O)c(C)c2)cc1` reads -3.94%; that for `Cc1cc(C[C@@H]2CCC[C@H]2NCc2cc(C)c(O)c(C)c2)on1`, 3.37%; that for `c1ccc(-c2noc(CCNC3CCOC4(CCOCC4)C3)n2)nc1` (stereo unspecified), -6.5%. Under `COc1cc(OC)cc(-c2cc(CN)nc3ccnn23)c1` stands -0.945%; under `O=C(c1cccs1)N1CCC2(CC1)CN(c1ccsc1)C(=O)CO2`, -70.5%. For `Cc1ccc(N2CCCC(N3CCC4(CC3)OCCO4)C2=O)cc1` (stereo unspecified), the cytotoxicity at 10 µM stood at 6.7%. In the case of `CC(NC(=O)N(C)Cc1ccsc1)c1ccc2c(c1)OCO2` (stereo unspecified), the cytotoxicity at 10 µM was -10.6%. Under `CCc1ncc(CN2CCOC(Cc3cccc(F)c3)C2)cn1` (stereo unspecified) stands 0.0753%; under `Cc1cc(NC(=O)CN2CCc3c(nc(C(C)C)n3C)C2)on1`, -3.17%. Under `CC(NC(=O)CSCC(N)=O)c1ccccc1Oc1ccccc1` (stereo unspecified) stands 4.84%. The result for `COCc1cccc(CNCc2c(C)nn(C)c2N(C)C)c1` reads 1.08%; that for `COc1ccc(C)cc1NC(=O)Nc1cnc(N2CCN(C)CC2)nc1`, 5.06%; that for `CCN(Cc1cnc(-c2ccccn2)nc1)C1CCS(=O)(=O)C1` (stereo unspecified), -5.24%. As to `Cc1ncsc1CN1C[C@@H](OCC2CC2)[C@H]2OCCC[C@H]21`, the cytotoxicity at 10 µM is -9.76%. Under `O=C(Cc1ccsc1)N1C[C@@H]2OCCN(CC3CC3)[C@@H]2C1` stands 10.1%; under `O=C(Nc1cccc(CN2CCOC2=O)c1)N1CCOCC1`, -8.6%. Turning to `c1ccc(C[C@H]2[C@H](N3CCOCC3)CCN2Cc2cccnc2)cc1`, the cytotoxicity at 10 µM was -4.34%. As for `CC(C)C(C)N(C(=O)Cn1nc2n(c1=O)CCCCC2)C1CC1` (stereo unspecified), the cytotoxicity at 10 µM was -5.77%. The result for `CCc1ccc(C2NCCc3cc4c(cc32)OCCO4)cc1` (stereo unspecified) reads -6.63%. Under `O=C(COc1cccnc1)N1CCCC(n2cccn2)C1` (stereo unspecified) stands -1.92%; under `Cn1ncc2c1CCCC2NCc1ccc(Cl)s1` (stereo unspecified), 7.6%.

As to `Cc1cc(N2CCC(C(=O)O)(n3ccc(C(C)(C)C)n3)CC2)nc(N)n1`, the cytotoxicity at 10 µM is -5.6%. The result for `COCC(C)NC(=O)Nc1cc(-c2ccccc2C)nn1CCO` (stereo unspecified) reads -14.3%; that for `CC(=O)NC1CCN(c2cc(C3CCNCC3)nc(C)n2)C1` (stereo unspecified), -1.92%; that for `CC(=O)N1CCc2ccccc2C1CC(=O)NCc1nnc(C)o1` (stereo unspecified), 5.8%. The result for `N#Cc1cccc(N2CCC3(CCC(=O)N(CC4CCCO4)C3)CC2)n1` (stereo unspecified) reads 4.11%; that for `CS(=O)(=O)NC[C@]12COC[C@H]1CN(CC1CCCC1)C2`, 1.52%; that for `CC(C)C1CCCN1CCCc1nc(-c2cccs2)no1` (stereo unspecified), -16%.

Consider `Cn1cccc1C(=O)N1CCCCC1c1[nH]ncc1S(C)(=O)=O` (stereo unspecified), for which the cytotoxicity at 10 µM is -4.66%.

Consider `CNC(=O)C1(N(C)CCc2ccccc2)Cc2ccccc2C1`, for which the cytotoxicity at 10 µM stood at 11.5%. Under `CCOc1ccc(C(=O)NS(=O)(=O)c2cncc(Br)c2)cc1OC` stands -5.07%; under `Cc1noc(C2CCN(C(=O)CCc3nccs3)CC2)n1`, -5.43%. The result for `O=C(c1ccco1)N1C[C@H]2CCCN(Cc3nccs3)[C@H]2C1` reads 2.32%.

On to `COC[C@]12COC[C@H]1CN(Cc1cccnc1OC)C2`, for which the cytotoxicity at 10 µM was -9.83%. Take `CC(=O)Nc1nc(-c2ccc(C)c(C)c2)c[nH]1`: the cytotoxicity at 10 µM was -19.3%.

As to `CN(Cc1cccc(C(F)(F)F)c1)Cc1nc(-c2cnccn2)no1`, the cytotoxicity at 10 µM is 1.35%.

Regarding `Cc1nn(C)c(Cl)c1C1CCCN1Cc1nc(-c2ccco2)no1` (stereo unspecified), the cytotoxicity at 10 µM is -11.8%.

Take `CCCN1CCC(NC(=O)c2csc(C)c2-c2ccc(C)cc2)CC1`: the cytotoxicity at 10 µM was -4.14%.

In the case of `CCn1ncc2c1CCCC2NCC1=Cc2ccccc2OC1` (stereo unspecified), the cytotoxicity at 10 µM is -4.31%.

`CS(=O)(=O)N1CCC2(CCN(C(=O)c3cccnc3)CC2)C1`: the cytotoxicity at 10 µM was determined as 3.59%. Under `CC(=O)N(C)Cc1cccc(NC(=O)N(C)CCc2cccs2)c1` stands -2.67%. As to `O=C(Cc1cccs1)Nc1cnn(C2CCOCC2)c1`, the cytotoxicity at 10 µM is -0.779%.

On to `Cc1ncsc1CNC(=O)N1CCN(Cc2ccccc2)CC1C` (stereo unspecified), for which the cytotoxicity at 10 µM was -131%. Under `c1nc(N2CCc3nc[nH]c3C2)c2cc[nH]c2n1` stands -5.71%; under `O=C(c1cccc(S(=O)(=O)NCCCc2ccco2)c1)N1CCOCC1`, -23.6%. On to `Cc1cc(C)n(CC(=O)N2CCCC(c3cc4cccnc4[nH]3)C2)n1` (stereo unspecified), for which the cytotoxicity at 10 µM came to 8.3%.

For the compound `CN(C)CCNc1cc(-c2ccc[nH]c2=O)c2cc[nH]c2n1`, the cytotoxicity at 10 µM was 9.26%.

For the compound `CN1CC2(CCN(C(=O)COc3ccc(Cl)cc3Cl)CC2)OC1=O`, the cytotoxicity at 10 µM was -3.25%.

Regarding `c1ccc(COC2CCN(Cc3cc4n(n3)CCCNC4)CC2)nc1`, the cytotoxicity at 10 µM was 2.59%. Regarding `O=C(NCCCN1CCCC1=O)c1nc(-c2ccc3[nH]ccc3c2)no1`, the cytotoxicity at 10 µM is -3.43%. The result for `CN(c1ncc(C(=O)NCc2ccccc2)c(N)n1)C1CCCCC1` reads -4.31%. With `O=C(CC1CCc2ccccc21)NC1(C(=O)O)CCCC1` (stereo unspecified), the cytotoxicity at 10 µM was -11.9%.

For the compound `CCc1nnc2n1CCN(CC(O)CN1CCC(C)CC1)C2` (stereo unspecified), the cytotoxicity at 10 µM was -7.37%. As for `CC(C)C(=O)NCCNC(=O)CCOc1cccc(F)c1`, the cytotoxicity at 10 µM was -2.98%. Under `CCc1noc(C(C)N2CCN(Cc3noc(C4CC4)n3)CC2)n1` (stereo unspecified) stands -2.13%; under `CC(C)NC(=O)Nc1ccc(-c2nc(C(C)C)no2)cc1`, -8.56%; under `Cc1nc(CN(C)C2CCN(CCCOc3ccccc3)C2)no1` (stereo unspecified), -9.26%. Under `O=C1COC2(COCCN(Cc3ccsc3)C2)CN1c1ccc(F)cc1` (stereo unspecified) stands 2.83%; under `O=C(c1ccco1)N1CCOCC2(C1)CN(c1cccnc1)C(=O)CO2` (stereo unspecified), 5.88%. `Cc1cc(Cl)ccc1C(=O)N[C@H]1CN(S(C)(=O)=O)C[C@@H]1C1CC1`: the cytotoxicity at 10 µM was 8.9%. Consider `CC(C)N(C)CCNC(=O)NCc1ccccc1-n1cccn1`, for which the cytotoxicity at 10 µM was -7.57%. The result for `Cc1cccc(C(=O)N2CC(C(=O)NCC3CC3)C3(CCOCC3)C2)n1` (stereo unspecified) reads 2.11%; that for `CCc1cc(C(F)(F)F)c2c(C)nn(CC(=O)O)c2n1`, 0.77%. For `COc1cccc(CN2CCC(O)(c3ccc(C)cn3)CC2)c1OC`, the cytotoxicity at 10 µM was -107%. `Cc1cc(C(F)(F)F)cc(=O)n1CCCn1cnnn1`: the cytotoxicity at 10 µM came to 1.16%. Regarding `CN(Cc1nccn1C)c1nccc(N2CCCC(O)C2)n1` (stereo unspecified), the cytotoxicity at 10 µM is -8.29%. The result for `CCN1CCc2[nH]cnc2C12CCN(Cc1ccc3nsnc3c1)CC2` reads 3.72%; that for `Cn1cc(N2CCC3(CCN(Cc4cccnc4)C3)C2=O)cn1` (stereo unspecified), 3.63%. With `O=C(NCCN1CCOCC1)C1=NOC2(CCN(Cc3nccs3)C2)C1` (stereo unspecified), the cytotoxicity at 10 µM is -79.3%.

For the compound `CCCNc1ncc(-c2cc(C3CC3)nc(N)c2C#N)cn1`, the cytotoxicity at 10 µM came out at 8.26%. For the compound `OCCNc1cc(N2CCC(n3cc(C4CCCC4)nn3)CC2)ncn1`, the cytotoxicity at 10 µM is -9.72%. Take `Cc1nc(C)c(C(=O)N2CCc3nnc(C4CCCCN4C)n3CC2)s1` (stereo unspecified): the cytotoxicity at 10 µM came to 0.642%. The result for `O=C1CCCN1CC1CN(CC2CCOCC2)Cc2nccn2C1` (stereo unspecified) reads 1.65%. `Cc1cccc(CN2Cc3[nH]nc(COCCO)c3C2)n1`: the cytotoxicity at 10 µM was determined as 0.442%.

In the case of `Cc1nc(N)ncc1C(=O)N1CCCC(CCc2ccccc2F)C1` (stereo unspecified), the cytotoxicity at 10 µM was -4.96%. Under `COC(=O)CN1CC(c2nc(Cc3ccccc3)no2)C1` stands -22.9%; under `Cn1ccnc1C(=O)N[C@@H]1CN(Cc2ccc(F)cc2)[C@@H]2CCCO[C@@H]21`, -111%; under `OC[C@@H]1CCCN1c1nccc(-c2c[nH]nc2-c2ccncc2)n1`, -4.28%.

On to `Cc1noc(CNC(=O)CN(C)c2nc3c(F)cccc3s2)n1`, for which the cytotoxicity at 10 µM came to 3.76%. The result for `COC(=O)c1ccoc1CN(C)CC(=O)NC1CCS(=O)(=O)C1` (stereo unspecified) reads -14.2%.
